From ChEMBL document CHEMBL1156237, “Antiviral activity of benzimidazole derivatives. II. Antiviral activity of 2-phenylbenzimidazole derivatives” (Bioorg Med Chem, 2010)
The source made the active and inactive calls.

What was measured:
Human alphaherpesvirus 1 = experiment: Antiviral activity against HSV1 KOS infected in african green monkey Vero cells after 3 days by plaque reduction assay; type: functional, organism-based; conditions: Human alphaherpesvirus 1, KOS, 72 h
Procedure, shortened: (§1)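 Plaque reduction assay. Vero 76 cells at 2 × 10^5/well, grown overnight to confluence in D-MEM with 10% FBS. Infected 2 h with 50–100 PFU/well, unadsorbed virus removed. Overlay of D-MEM with 1% inactivated FBS and 0.75% methylcellulose, with or without serial compound dilutions. Incubated at 37 °C for 3 days (HSV-1 KOS, CVB-2 Ohio-1) or 5 days (RSV A2). Fixed and stained with crystal violet in 50% ethanol; plaques counted; EC50 by linear regression.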

Poliovirus 1 = experiment: Antiviral activity against Polio virus type1 Sabin strain Chat infected in african green monkey Vero cells after 2 days by plaque reduction assay; type: functional, organism-based, Human poliovirus 1 strain Sabin; conditions: Enterovirus C, 48 h
Vaccinia virus = experiment: Antiviral activity against Vaccinia virus Elstree-Lister infected in african green monkey Vero cells after 3 days by plaque reduction assay; type: functional, organism-based; conditions: Orthopoxvirus vaccinia; for EC50: 72 h
[1] = Cytotoxicity against african green monkey Vero cells; type: cell-based; conditions: chlorocebus sabaeus
Procedure, shortened: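 Vero 76 monolayers exposed to serial compound dilutions, run in parallel on the same 24-well plates as the plaque-reduction assays. CC50 is the concentration reducing viability of mock-infected cells by 50%.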

[2] = tested on: Bovine viral diarrhea virus 1; experiment: Antiviral activity against Bovine viral diarrhea virus NADL infected in MDBK cells assessed as protection from virus-induced cytopathogenicity after 3 to 4 days by MTT method; type: functional, organism-based, Bovine viral diarrhea virus 1-NADL; conditions: Bovine viral diarrhea virus isolates and strains, MDBK
Procedure, shortened: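 Cytopathogenicity protection assay. MDBK cells at 3 × 10^4/well, grown overnight to confluence. Infected with BVDV NADL at m.o.i. 0.01 in MEM-E with 0.5% inactivated FBS, 1 mM Na pyruvate and 1% kanamycin. Serial compound dilutions added after 1 h. After 3–4 days at 37 °C, viability read by MTT; EC50 is the concentration giving 50% protection.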

[3] = Cytotoxicity against human MT4 cells after 96 hrs by MTT assay; type: cell-based; conditions: MT4 cells
Procedure, shortened: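 Exponentially growing MT-4 cells at 1 × 10^5 cells/mL in RPMI-1640 with 10% FCS, exposed to serial compound dilutions at 37 °C, 5% CO2. Viability by MTT after 96 h; CC50 is the concentration reducing viability of mock-infected cells by 50%.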

[4] = Cytotoxicity against BHK cells after 48 to 96 hrs by MTT assay; type: cell-based, Mesocricetus auratus; conditions: hamster
Procedure, shortened: (§2)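 Cell seeding: MDBK at 6 × 10^5 cells/mL in MEM-E with 10% horse serum and 1 mM Na pyruvate; BHK at 1 × 10^6 cells/mL in MEM-E with 10% FBS. Serial compound dilutions, 37 °C, 5% CO2. Viability of mock-infected cells by MTT after 48–96 h; CC50 is the concentration reducing viability by 50%.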

Yellow fever virus = experiment: Antiviral activity against Yellow fever virus 17D infected in BHK cells assessed as protection from virus-induced cytopathogenicity after 3 to 4 days by MTT method; type: functional, organism-based
[5] = tested on: Respiratory syncytial virus; experiment: Antiviral activity against RSV A2 infected in african green monkey Vero cells after 5 days by plaque reduction assay; type: functional, organism-based; conditions: for EC50: human respiratory syncytial virus, A2, Vero, 120 h; procedure, shortened: as §1
[6] = Selectivity index, ratio of CC50 for african green monkey Vero cells to EC50 for Human coxsackievirus B2 Ohio-1; type: toxicity, cell-based; conditions: read-out: Ratio CC50/EC50
Coxsackievirus B2 = experiment: Antiviral activity against Human coxsackievirus B2 Ohio-1 infected in african green monkey Vero cells after 3 days by plaque reduction assay; type: functional, organism-based, Coxsackievirus B2 (strain Ohio-1); conditions: Enterovirus B, Vero, 72 h; procedure, shortened: as §1
[7] = Selectivity index, ratio of CC50 for human MT4 cells to EC50 for Human coxsackievirus B2 Ohio-1; type: toxicity, cell-based; conditions: read-out: Ratio CC50/EC50
[8] = Cytotoxicity against MDBK cells after 48 to 96 hrs by MTT assay; type: cell-based, Bos taurus; conditions: cattle, MDBK cells; procedure, shortened: as §2
[9] = tested on: Human immunodeficiency virus 1; experiment: Antiviral activity against HIV1 3B infected in human MT4 cells assessed as protection from virus-induced cytopathogenicity after 4 days by MTT method; type: functional, organism-based
Procedure, shortened: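 MT-4 cells, 1 × 10^4/well in RPMI with or without serial compound dilutions, infected with HIV-1 IIIB, 100 CCID50 (m.o.i. 0.01). Protection from virus-induced cytopathogenicity read by MTT.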

[10] = tested on: Vesicular stomatitis virus; experiment: Antiviral activity against VSV Indiana lab infected in african green monkey Vero cells after 2 days by plaque reduction assay; type: functional, organism-based
[11] = Selectivity index, ratio of CC50 for MDBK cells to EC50 for Bovine viral diarrhea virus NADL; type: toxicity, cell-based; conditions: cattle, read-out: Ratio CC50/EC50
[12] = Selectivity index, ratio of CC50 for human MT4 cells to EC50 for Bovine viral diarrhea virus NADL; type: toxicity, cell-based; conditions: read-out: Ratio CC50/EC50
[13] = tested on: Mammalian orthoreovirus 1; experiment: Antiviral activity against Reovirus 1 3651 infected in BHK21 cells assessed as protection from virus-induced cytopathogenicity after 3 to 4 days by MTT method; type: functional, organism-based; conditions: for Activity: BHK-21

| Compound | EC50 (Human alphaherpesvirus 1) [µM] | EC50 (Poliovirus 1) [µM] | CC50 [1] [µM] | EC50 [2] [µM] | CC50 at 96 h [3] [µM] | CC50 [4] [µM] | EC50 (Yellow fever virus) [µM] | selectivity ratio [6] | EC50 (Coxsackievirus B2) [µM] | selectivity ratio [7] | CC50 [8] [µM] | Activity [9] | Activity [10] | Activity (Vaccinia virus) | Activity [5] | Activity [13] | further results |
| --- | --- | --- | --- | --- | --- | --- | --- | --- | --- | --- | --- | --- | --- | --- | --- | --- | --- |
| COc1cc(OC)cc(-c2nc3cc(C(F)(F)F)ccc3[nH]2)c1 | > 100 | > 100 | > 100 | > 100 | 19 | > 100 | > 100 | > 33 | 3 | 6.3 | > 100 | inactive | inactive |  |  |  | EC50 (Vaccinia virus): > 100 µM; EC50 [5]: 10 µM |
| O=C(CN1CCCC1)Nc1ccc(-c2nc3cc(Cl)c(Cl)cc3[nH]2)cc1 | > 100 | 25 | > 100 | 2.5 | 8 | 64 | > 64 | > 67 | 1.5 | 5.3 | 16 | inactive | inactive |  |  |  |  |
| CC(=O)Nc1ccc(-c2nc3cc(C(F)(F)F)ccc3[nH]2)cc1 | 7 | 16 | 50 | 1.3 | 19 | 53 | > 53 | 17 | 3 | 6.3 | 50 | inactive | inactive |  |  |  | selectivity ratio [11]: 39; selectivity ratio [12]: 15 |
| CCN(CC)CC(=O)Nc1ccc(-c2nc3cc(C(F)(F)F)ccc3[nH]2)cc1 | 24 | > 24 | 24 | 2 | 8 | 23 | 7 |  | > 24 |  | 13 | inactive | inactive |  |  |  | selectivity ratio [11]: 6.5; selectivity ratio [12]: 4 |
| CCC(=O)Nc1ccc(-c2nc3cc(C(F)(F)F)ccc3[nH]2)cc1 | > 100 | > 100 | > 100 | > 100 | ≥ 100 | 100 | > 100 | > 25 | 4 | ≥ 25 | > 100 | inactive | inactive |  |  |  |  |
| Oc1ccc(-c2nc3cc(C(F)(F)F)ccc3[nH]2)cc1 | 25 | 24 | > 100 | > 51 | 17 | > 100 | 12 |  | 5 |  | 51 | inactive | inactive |  |  |  | EC50 (Vaccinia virus): > 100 µM; EC50 [5]: 20 µM; EC50 ([13]; Mammalian orthoreovirus 1, 3651, BHK-21): 7 µM |
| Nc1ccc(-c2nc3cc(Cl)c(Cl)cc3[nH]2)cc1 | 28 | > 100 | ≥ 100 | 1 | 17 | 30 | > 30 |  | 11 |  | 7.5 | inactive | inactive |  |  |  | selectivity ratio [11]: 7.5; selectivity ratio [12]: 17; EC50 [5]: 10 µM |
| CC(=O)Nc1ccc(-c2nc3cc(C(F)(F)F)ccc3n2C)cc1 | 49 | 14 | > 100 | > 46 | 15 | > 100 | > 100 | > 40 | 2.5 | 6 | 46 | inactive | inactive | inactive | inactive | inactive |  |
| Cn1c(-c2ccc(NC(=O)CN3CCCCC3)cc2)nc2cc(C(F)(F)F)ccc21 | > 100 | > 100 | > 100 | 6 | 9 | > 100 | > 100 |  | 32 |  | 100 | inactive | inactive | inactive | inactive | inactive |  |
| O=C(CN1CCN(c2ccccc2)CC1)Nc1ccc(-c2nc3cc(C(F)(F)F)ccc3n2C23CC4CC(CC(C4)C2)C3)cc1 | > 100 | > 100 | > 100 | > 100 | > 100 | > 100 | > 100 |  | 27 |  | > 100 | inactive | inactive | inactive | inactive | inactive |  |
| O=C(CN1CCCC1)Nc1ccc(-c2nc3cc(C(F)(F)F)ccc3[nH]2)cc1 | > 100 | > 100 | > 100 | 3 | 18 | 29 | 7 |  | > 100 |  | 15 | inactive | inactive |  |  |  | selectivity ratio [11]: 5; selectivity ratio [12]: 6 |
| CCC(=O)Nc1ccc(-c2nc3cc(C(F)(F)F)ccc3n2C2CCCCC2)cc1 | > 100 | 30 | > 100 | > 18 | 17 | 15 | > 15 |  | 7 |  | 18 | inactive | inactive | inactive | inactive | inactive |  |
| Nc1ccc(-c2nc3cc(C(F)(F)F)ccc3n2C23CC4CC(CC(C4)C2)C3)cc1 | > 60 | > 60 | 60 | 7 | 19 | 16 | > 16 |  | 11 |  | 19 | inactive | inactive | inactive | inactive | inactive |  |
| COc1cccc(-c2nc3cc(C(F)(F)F)ccc3[nH]2)c1 | 12 | > 100 | > 100 | > 28 | 19 | 90 | > 90 | > 25 | 4 | 4.8 | 28 | inactive | inactive |  |  |  | EC50 (Vaccinia virus): > 100 µM; EC50 [5]: 7 µM |
| Nc1ccc(-c2nc3cc(C(F)(F)F)ccc3n2C2CCCCC2)cc1 | > 100 | > 100 | > 100 | > 100 | 44 | > 100 | > 100 |  | > 100 |  | > 100 | inactive | inactive | inactive | inactive | inactive |  |
| CC(=O)Nc1ccc(-c2nc3cc(C(F)(F)F)ccc3n2C2CCCCC2)cc1 | > 30 | > 30 | 30 | > 17 | 24 | 15 | > 15 |  | 9 |  | 17 | inactive | inactive | inactive | inactive | inactive |  |
